Source: ChEMBL document CHEMBL1208712, “Synthesis and anti-HCV activity of 3',4'-oxetane nucleosides” (Bioorg Med Chem Lett, 2010)

Assays:
[1] = Inhibition of HCV NS5B polymerase after 30 mins; set-up: species or system Hepacivirus hominis
[2] = system: Hepatitis C virus; experiment: Antiviral activity against HCV 1a infected in human HB-1 cells assessed as inhibition of viral RNA replication after 24 hrs; type: functional, organism-based, Hepacivirus hominis; settings: subtype 1a, HB1, 24 h
[3] = Cytotoxicity against human HuH7 cells by MTS assay; type: cell-based, Huh-7
How it was run: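 Tested at concentrations up to 50.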

Row | IC50 [1] [µM] | EC90 [2] [µM] | EC90 ([2]; read-out: EC90) [µM] | Ki [1] [µM] | SMILES | CC50 [3] [µM]
1 | 31 |  |  |  | Nc1ccn([C@@H]2O[C@@]3(COP(=O)(O)OP(=O)(O)OP(=O)(O)O)CO[C@H]3[C@H]2F)c(=O)n1 | 
2 | 78.9 |  |  |  | Nc1ccn([C@@H]2O[C@@]3(COP(=O)(O)OP(=O)(O)OP(=O)(O)O)CO[C@H]3[C@@H]2F)c(=O)n1 | 
3 | 32.8 |  |  |  | Nc1ccn([C@@H]2O[C@@]3(COP(=O)(O)OP(=O)(O)OP(=O)(O)O)CO[C@H]3C2(F)F)c(=O)n1 | 
4 |  | > 50 |  |  | C[C@@]1(F)[C@@H]2OC[C@]2(CO)O[C@H]1n1ccc(N)nc1=O | > 50
5 |  | > 50 |  |  | Nc1ccn([C@@H]2O[C@@]3(CO)CO[C@H]3[C@H]2F)c(=O)n1 | > 50
6 |  | > 50 |  |  | Nc1ccn([C@@H]2O[C@@]3(CO)CO[C@H]3[C@@H]2F)c(=O)n1 | > 50
7 |  | > 50 |  |  | Nc1ccn([C@@H]2O[C@@]3(CO)CO[C@H]3C2(F)F)c(=O)n1 | > 50
8 |  | > 50 |  |  | CO[C@H]1[C@H](n2ccc(N)nc2=O)O[C@@]2(CO)CO[C@@H]12 | > 50
9 |  | > 50 |  |  | Nc1ncnc2c1ncn2[C@@H]1O[C@@]2(CO)CO[C@H]2[C@H]1F | > 50
10 |  |  | 4.6 |  | C[C@@]1(F)[C@H](O)[C@@H](CO)O[C@H]1n1ccc(N)nc1=O | > 50
11 |  | 5.21 |  |  | Nc1ccn([C@@H]2O[C@H](CO)[C@@H](O)[C@H]2F)c(=O)n1 | > 50
12 |  | > 50 |  |  | Nc1ccn([C@@H]2O[C@H](CO)[C@@H](O)[C@@H]2F)c(=O)n1 | > 50
13 |  | < 1 |  |  | Nc1ccn([C@@H]2O[C@H](CO)[C@@H](O)C2(F)F)c(=O)n1 [GEMCITABINE] | < 0.1
14 | 5.37 |  |  | 0.059 | C[C@@]1(F)[C@H](O)[C@@H](COP(=O)(O)OP(=O)(O)OP(=O)(O)O)O[C@H]1n1ccc(N)nc1=O [PSI-6130-TP] | 
